Reference: PMC3576184 (Oncology Letters, 2012)
“Also recorded” adds a separate entry of the source. Marks after values point to notes of the source that are not given here.

Key:
[1] = test system: vascular smooth muscle cells; details: via inhibition of Ras/MAPK signal pathway; cited from earlier work
rat neutrophils = details: through suppression of Akt and PLD activation; cited from earlier work
WEHI-3 cell allograft = experiment: BALB/c mouse WEHI-3 allograft leukemia model; format: in vivo, BALB/c mice
How it was run: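 30 BALB/c mice (6 weeks, 22–25 g) in five groups: 2-glycofurol vehicle; 1×10^7 WEHI-3 cells i.v.; test compound 100 mg/kg/day i.v. for 7 days; cells plus compound; or cells, then compound for 7 days. Weighed every 7 days; killed with CO2 at day 28, spleen and liver weighed. Blood leukocytes were red-cell-lysed, stained, and read by flow cytometry for surface markers including CD11b and CD45.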

HL-60 cells = details: cited from earlier work
[2] = Safety evaluation in BALB/c mice; format: in vivo; details: for BUN (blood urea nitrogen) / Body weight / Liver weight / Spleen weight / sGOT (serum glutamic-oxaloacetic transaminase) / sGPT (serum glutamic-pyruvic transaminase) / ALB (albumin) / LDH (lactate dehydrogenase) / PRO (total protein): mean ± SD, n=6; for ALB (albumin) / LDH (lactate dehydrogenase) / PRO (total protein): blood
How it was run: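 30 BALB/c mice in five groups received i.v. PBS, 2-glycofurol solvent, or test compound at 5, 50 or 100 mg/kg/day for 7 days. Mice were killed with CO2 at day 7. Body, liver and spleen weights were recorded. Blood was assayed for LDH, albumin, total protein, sGPT, sGOT and BUN. Spleen and liver went to histopathology. Groups were compared with controls by Student's t-test.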

WEHI-3 cells = experiment: MTT viability assay in WEHI-3 cells; format: cell-based, murine
How it was run: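 WEHI-3 murine myelomonocytic cells were grown in RPMI-1640 with 10% FBS, 2 mM L-glutamine, penicillin and streptomycin at 37°C, 5% CO2. About 2×10^4 cells/well were plated for 24 h. Test compound in DMSO was added at final 0.78–25 μM, with 0.1% DMSO as control. After 24 h, viability was read by MTT across three separate experiments.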

[3] = Cytotoxicity on normal human PBMCs; format: cell-based; details: normal human peripheral blood mononuclear cells (PBMCs)
[4] = 100 mg/kg, flow cytometry, vs leukemia group
[5] = 5 mg/kg i.v. once daily for 7 days
[6] = 50 mg/kg i.v. once daily for 7 days
[7] = 100 mg/kg i.v. once daily for 7 days

Question: Which results are given for O=Cc1ccccc1OCc1ccccc1 [2-benzyloxybenzaldehyde]?
Answer: effect on cell proliferation [1]: exhibited antiproliferative effects; superoxide anion generation (rat neutrophils): inhibits superoxide anion generation

Question: With COc1cccc(COc2ccccc2C=O)c1 [CCY-1a-E2, 2-[(3-methoxybenzyl)oxy]benzaldehyde] as the compound, how does the “level of CD11b on leukocytes” value (WEHI-3 cell allograft; [4]) read?
Answer: significantly decreased

Question: And the “level of CD45 on leukocytes” value (WEHI-3 cell allograft; [4])?
Answer: significantly decreased

Question: What about the Liver weight (WEHI-3 cell allograft; 100 mg/kg/day i.v. 7 days, day 28) of the same compound?
Answer: significantly different; also recorded: inhibited the spleen and liver growth

Question: What about the “body weight vs control mice” value (WEHI-3 cell allograft; CCY-1a-E2 100 mg/kg group (no WEHI-3 cells), i.v. 7 days, up to day 28) of the same compound?
Answer: not significantly decreased

Question: What about the “infiltration of immature myeloblastic cells into the splenic red pulp (histopathology)” value (WEHI-3 cell allograft; treated leukemic mice vs untreated leukemia group, data not shown) of the same compound?
Answer: eliminated

Question: And the apoptosis (HL-60 cells)?
Answer: induced cell apoptosis

Question: What about the cell cycle effect (HL-60 cells) of the same compound?
Answer: induced G2/M phase arrest

Question: And the “percentage of viable cells” value (HL-60 cells)?
Answer: decreased the percentage of viable cells

Question: And the “BUN (blood urea nitrogen)” value [2, 5]?
Answer: 30.33 ± 5.02 mg/dL

Question: What about the Body weight [2, 5] of the same compound?
Answer: 28.42±1.13^a g

Question: And the Liver weight [2, 5]?
Answer: 4.42±0.47 g/100 g body weight

Question: What about the Spleen weight [2, 5] of the same compound?
Answer: 0.35±0.06 g/100 g body weight

Question: What about the “sGOT (serum glutamic-oxaloacetic transaminase)” value [2, 5] of the same compound?
Answer: 105.83±22.16 U/l

Question: What about the “sGPT (serum glutamic-pyruvic transaminase)” value [2, 5] of the same compound?
Answer: 41.83±8.94 U/l

Question: What about the “BUN (blood urea nitrogen)” value [2, 6] of the same compound?
Answer: 26.17 ± 2.42 mg/dL

Question: And the Body weight [2, 6]?
Answer: 28.88±1.52^a g

Question: What about the Liver weight [2, 6] of the same compound?
Answer: 4.18±0.33 g/100 g body weight

Question: And the Spleen weight [2, 6]?
Answer: 0.31±0.06 g/100 g body weight

Question: What about the “sGOT (serum glutamic-oxaloacetic transaminase)” value [2, 6] of the same compound?
Answer: 79.98±26.10 U/l

Question: And the “sGPT (serum glutamic-pyruvic transaminase)” value [2, 6]?
Answer: 43.92±16.02 U/l

Question: What about the “BUN (blood urea nitrogen)” value [2, 7] of the same compound?
Answer: 28.92 ± 2.20 mg/dL

Question: What about the Body weight [2, 7] of the same compound?
Answer: 28.90±0.51^a g

Question: And the Liver weight [2, 7]?
Answer: 4.17±0.26 g/100 g body weight

Question: And the Spleen weight [2, 7]?
Answer: 0.37±0.04 g/100 g body weight

Question: What about the “sGOT (serum glutamic-oxaloacetic transaminase)” value [2, 7] of the same compound?
Answer: 115.12±15.08 U/l

Question: What about the “sGPT (serum glutamic-pyruvic transaminase)” value [2, 7] of the same compound?
Answer: 41.83±10.02 U/l

Question: And the “sGPT and sGOT levels vs normal range” value ([2]; 5, 50 and 100 mg/kg i.v. for 7 days)?
Answer: within the normal value range

Question: And the “histopathology of spleen and liver” value ([2]; 5, 50 and 100 mg/kg, vs vehicle-treated controls, data not shown)?
Answer: No significant microscopic aberrations

Question: And the “ALB (albumin)” value [2, 5]?
Answer: 1.58 ± 0.38 g/dL

Question: What about the “LDH (lactate dehydrogenase)” value [2, 5] of the same compound?
Answer: 298.00±62.22 U/l

Question: And the “PRO (total protein)” value [2, 5]?
Answer: 3.68 ± 0.60 g/dL

Question: And the “ALB (albumin)” value [2, 6]?
Answer: 1.73 ± 0.26 g/dL

Question: What about the “LDH (lactate dehydrogenase)” value [2, 6] of the same compound?
Answer: 244.83±46.99 U/l

Question: And the “PRO (total protein)” value [2, 6]?
Answer: 4.06 ± 0.58 g/dL

Question: What about the “ALB (albumin)” value [2, 7] of the same compound?
Answer: 1.84 ± 0.13 g/dL

Question: What about the “LDH (lactate dehydrogenase)” value [2, 7] of the same compound?
Answer: 270.83±42.09 U/l

Question: What about the “PRO (total protein)” value [2, 7] of the same compound?
Answer: 4.77 ± 0.46 g/dL

Question: What about the IC50 (WEHI-3 cells; Mus musculus, WEHI-3, 24 h, read-out: IC50 (cell viability, MTT)) of the same compound?
Answer: 5 µM

Question: What about the “percentage of viable cells” value (WEHI-3 cells; WEHI-3 cells, 0.78-25 μM, 24 h, MTT) of the same compound?
Answer: decreased the percentage of viable cells in a concentration-dependent manner

Question: What about the IC50 [3] of the same compound?
Answer: > 20 µM
